Experiments:
[1] = Tmax in Sprague-Dawley rat measured upto 24 hrs by […] analysis; type: ADME; conditions: in vivo
Procedure, shortened: (§1)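 Male Sprague-Dawley rats (275-300 g), carotid-catheterized and acclimated overnight. Dosing was i.v. at 1 mpk (n=2) in 70% saline/20% PEG-400/10% ethanol, or oral at 3 mpk (n=3) as a suspension in 0.5% HPMC/Tween. Plasma drug was measured by LC-MS/MS. Cmax and Tmax were read from individual profiles. t½ came from the terminal log-linear slope and AUC by the linear trapezoidal rule. CL = dose/AUC0-∞, Vdss = CL×MRT, F = dose-normalized AUC po/iv.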

[2] = Oral bioavailability in Sprague-Dawley rat at 3 mg/kg measured upto 24 hrs by […] analysis; type: ADME, organism-based; conditions: in vivo; procedure, shortened: as §1
[3] = Cytotoxicity against human PBMC cells assessed as reduction in cell viability at upto 20 uM; type: toxicity, cell-based
[4] = Antiinflammatory activity in human Whole blood cell assessed as inhibition of LPS induced TNF alpha production preincubated for 1 hr followed by LPS stimulation and measured after 16 hrs by MSD analysis; type: functional, cell-based
[5] = Inhibition of recombinant 6 his tagged N/C-terminal MSK1 (367 to 802 residues)/MSK2 (351 to 772 residues) (unknown origin) expressed in baculovirus infected Sf9 insect cells using KKKALSRQLSVAA as substrate incubated for 1 hr followed by substrate addition in presence of ATP; parameters: species or system Homo sapiens
Procedure, shortened: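 MAPKAP family kinases were activated by p38α (1:50 molar, 250 μM ATP, 1 h, 30°C). Assays ran in 20 mM HEPES pH 7.5, 10 mM MgCl2, 1 mM DTT, 0.01% BSA, 0.0005% Tween-20, at MgATP fixed at each enzyme's Km(app). The 33P-labelled product peptide was separated by ion exchange. Duplicate experiments. MSK1 (367-802) and MSK2 (351-772) were N-terminal 6xHis constructs from Sf9 cells.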

[6] = Cytotoxicity against human Whole blood cell assessed as reduction in cell viability at upto 20 uM; type: toxicity, cell-based
[7] = Inhibition of IL-6 production in LPS induced human Whole blood cell preincubated with compound for 1 hr followed by LPS induction and measured after 16 hrs; type: functional, cell-based
Procedure, shortened: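 Human whole blood was stimulated ex vivo with LPS 100 ng/ml. Plasma cytokines were read by MSD 4-plex: TNFα at 4 h; IL-1β, IL-6 and IL-8 at 16 h. Data are means ±S.E.M. of two independent experiments in duplicate, three donors. IC50 by 4-parameter nonlinear regression.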

[8] = biological target: T1, Mitogen-activated protein kinase kinase kinase 5 (Homo sapiens, UniProt Q99683); assay: Inhibition of ASK1 (unknown origin)
T1 sequence (Q99683 whole entry): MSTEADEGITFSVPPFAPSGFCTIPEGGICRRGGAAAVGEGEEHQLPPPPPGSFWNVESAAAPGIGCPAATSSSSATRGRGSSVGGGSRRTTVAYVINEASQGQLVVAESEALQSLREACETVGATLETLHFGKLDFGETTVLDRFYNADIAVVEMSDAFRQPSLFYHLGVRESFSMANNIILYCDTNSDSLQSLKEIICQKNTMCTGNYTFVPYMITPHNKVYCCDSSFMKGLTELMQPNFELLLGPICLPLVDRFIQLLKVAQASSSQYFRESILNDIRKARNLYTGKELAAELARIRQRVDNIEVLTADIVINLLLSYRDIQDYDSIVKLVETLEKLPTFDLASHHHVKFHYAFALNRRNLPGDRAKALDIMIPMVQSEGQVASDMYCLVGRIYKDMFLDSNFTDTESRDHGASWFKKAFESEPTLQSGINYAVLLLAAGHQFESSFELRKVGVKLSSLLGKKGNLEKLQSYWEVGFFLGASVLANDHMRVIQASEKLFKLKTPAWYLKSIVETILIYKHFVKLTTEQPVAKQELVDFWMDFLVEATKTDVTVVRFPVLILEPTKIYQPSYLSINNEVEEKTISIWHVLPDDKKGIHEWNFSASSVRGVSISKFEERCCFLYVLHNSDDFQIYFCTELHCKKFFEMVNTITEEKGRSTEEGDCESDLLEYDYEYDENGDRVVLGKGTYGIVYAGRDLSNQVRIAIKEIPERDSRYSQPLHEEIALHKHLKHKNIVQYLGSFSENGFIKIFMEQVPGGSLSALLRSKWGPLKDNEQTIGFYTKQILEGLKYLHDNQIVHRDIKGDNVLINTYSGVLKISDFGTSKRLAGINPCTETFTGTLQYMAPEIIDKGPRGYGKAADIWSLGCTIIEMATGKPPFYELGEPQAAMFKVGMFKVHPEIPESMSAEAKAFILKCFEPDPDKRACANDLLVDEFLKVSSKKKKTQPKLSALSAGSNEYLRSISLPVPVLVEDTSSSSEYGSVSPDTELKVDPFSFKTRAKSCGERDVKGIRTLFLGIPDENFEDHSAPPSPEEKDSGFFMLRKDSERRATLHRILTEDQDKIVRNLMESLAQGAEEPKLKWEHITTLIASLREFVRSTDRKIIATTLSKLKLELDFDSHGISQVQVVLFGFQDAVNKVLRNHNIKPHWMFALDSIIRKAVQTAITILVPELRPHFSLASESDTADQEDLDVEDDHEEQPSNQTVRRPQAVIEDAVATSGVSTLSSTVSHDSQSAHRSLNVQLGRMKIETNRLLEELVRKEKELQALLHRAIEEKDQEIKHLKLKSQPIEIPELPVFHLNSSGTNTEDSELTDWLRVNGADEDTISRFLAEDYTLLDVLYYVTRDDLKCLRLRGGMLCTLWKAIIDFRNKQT
Procedure, shortened: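 Kinase panel: 200 kinases were first screened at 1 μM inhibitor for percent inhibition. Those above 50% inhibition were then titrated for IC50. MgATP was fixed at the Km(app) determined for each enzyme.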

[9] = Inhibition of IL-6 production in LPS induced human PBMC cells preincubated with compound for 1 hr followed by LPS induction and measured after 16 hrs by MSD analysis; type: functional, cell-based
Procedure, shortened: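 Human PBMCs were pretreated with compound for 1 h (<1% DMSO final), then stimulated with LPS 100 ng/ml at 37°C. Cytokines in culture media were read by MSD 4-plex: TNFα at 4 h; IL-1β, IL-6 and IL-8 at 16 h. Data are means ±S.E.M. of two independent experiments in duplicate, three donors. IC50 by 4-parameter nonlinear regression.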

Cc1ccc(-c2ccc3c(ccc4sc5c(c43)NC[C@@H](C)NC5=O)n2)cn1
Tmax [1]: 10.2 min | bioavailability [2]: 46% | Activity [3]: Non-Toxic | IC50 [4]: 1380 nM | IC50 [5]: > 1000 nM | Activity [6]: Non-Toxic | IC50 [7]: 10300 nM | IC50 [8]: 60 nM | IC50 [9]: 1260 nM

— ChEMBL document CHEMBL5678801, “A benzothiophene inhibitor of mitogen-activated protein kinase-activated protein kinase 2 inhibits tumor necrosis factor alpha production and has oral anti-inflammatory efficacy in acute and chronic models of inflammation” (J Pharmacol Exp Ther, 2010)
